For 98 compounds, cytotoxicity results are on record in ChEMBL document CHEMBL4513216, “Probing the Open Global Health Chemical Diversity Library for Multistage-Active Starting Points for Next-Generation Antimalarials” (ACS Infect Dis, 2020).

Each structure is given as a SMILES string.

The data set can be described thus: Toxicity liver stage against HepG2, at 10uM. It is filed as cell-based. More on the design: test concentration 10 uM, cell line HepG2-A16-CD81EGFP. The conditions noted are these: human, HepG2-A16-CD81EGFP cells; read-out: INHIBITION
A digest of the protocol: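 Uninfected HepG2-A16-CD81EGFP cells, 3 × 10^3 per well, 1536-well, plated on prespotted compound at 10 μM final, parasite-free screening media added to match infected plates; puromycin 10 μM positive, DMSO 0.5% negative; run in parallel with 48 h PbLuc assay at 37 °C, 5% CO2; viability by CellTiter-Glo luminescence, normalized to controls.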
For the compound `CN1C(=O)[C@H](OC(N)=O)[C@@H](C(=O)Nc2ccccc2)C12CCNCC2`, the cytotoxicity at 10 µM was 2.73%.

For `CCN1CC2(CC1=O)CN(C(=O)c1ccoc1)CCN(C(=O)N(C)C)C2` (stereo not drawn), the cytotoxicity at 10 µM was 4.26%. The result for `O=C(c1ccccc1)N1CC(C(=O)N2CCOCC2)C2(CCOCC2)C1` (stereo not drawn) reads 3.07%; that for `Cn1ncc2c1C(COCC1CC1)CN(C(=O)Cc1ccsc1)C2` (stereo not drawn), 10.1%; that for `COc1cccc2c3c(c(=O)[nH]c12)CCO3`, 5.57%.

Consider `CC(C)CCN1CN=C(NS(=O)(=O)c2ccc(F)cc2)NC1`, for which the cytotoxicity at 10 µM was -3.03%. As for `O=C1CSC(c2ccsc2)c2sccc2N1` (stereo not drawn), the cytotoxicity at 10 µM was found to be 2.19%. The result for `CC(C)NC(=O)N1CCN(S(=O)(=O)C2CC2)CC2(CNC(=O)C2)C1` (stereo not drawn) reads 1%; that for `CC(C)(C)NC(=O)c1ccn(COc2c(Cl)cccc2Cl)n1`, 3.02%; that for `Fc1ccccc1NCc1nc2n(n1)CCCCC2`, 2.02%.

On to `COc1cc(C(F)(F)F)sc1C(=O)O`, for which the cytotoxicity at 10 µM was -3.29%. The value for `CCn1nc(CNC(C)(C)CO)c(-c2ccccc2)n1` was 8.96%.

`Cc1nc(N2CCOCC2)ncc1-c1cc(O)nc(N2CCCCC2)n1`: the cytotoxicity at 10 µM came out at 6.2%. Turning to `O=C1CCOC[C@]2(CN(Cc3ccccc3)C[C@H]2c2cccnc2)N1`, the cytotoxicity at 10 µM was 4.73%. The value for `CC(=O)N1CCOC(c2ccnc(N(C)C)n2)C1` (stereo not drawn) was 1.62%; that for `CC(C)N1CCC(c2cnc(-c3cn[nH]c3)cn2)CC1` was 5.36%. The result for `O=C(O)c1ccccc1-n1cc(CN2CCOC(c3cc[nH]n3)C2)cn1` (stereo not drawn) reads 3.33%; that for `CCc1nccn1-c1cccc(C2CCN(C(=O)COC)CC2)n1`, -14.9%.

For the compound `CS(=O)(=O)N1CCCC1Cn1cccn1` (stereo not drawn), the cytotoxicity at 10 µM is -10.2%. The result for `O=C(O)c1ccccc1CN1CCOC(CCc2ccncn2)C1` (stereo not drawn) reads -20.6%. The value for `COCCCNC(=O)c1ccccc1-n1cc(CN(C)C)cn1` was -22.4%. With `Cc1noc(CNC(=O)c2ccccc2-n2cc(CN)cn2)n1`, the cytotoxicity at 10 µM is -19.6%. For the compound `O=C(Nc1nncs1)C1CSCN1C(=O)C1CCCC1` (stereo not drawn), the cytotoxicity at 10 µM stood at 11.3%. The value for `CN(C)CCOc1ccccc1N1CCN(C(=O)C(C)(C)C#N)CC1` was 11.4%; that for `Cn1ccnc1C(O)(CCNCc1ccco1)C(F)(F)F` (stereo not drawn) was 1.66%; that for `CSc1cccc(NC(=O)CCC(=O)Nc2nccs2)c1` was -5.05%. `CSCC(C)C(=O)NCc1c(C)nc2cc(=O)[nH]n2c1C` (stereo not drawn): the cytotoxicity at 10 µM was -16.3%. For `CNS(=O)(=O)CC1CCCN1c1ccc(Br)cn1` (stereo not drawn), the cytotoxicity at 10 µM was determined as 3.1%. The result for `CCN(C)Cc1cccc(CNC(=O)CSCc2ccccn2)c1` reads 1.61%; that for `NS(=O)(=O)CCNC(=O)c1ccc(OCc2ccccc2)nc1`, 6.85%; that for `Cc1noc(C)c1CN(C)CC1CC(C2CCCCC2)=NO1` (stereo not drawn), 3.72%.

`CCNC(=O)C1CCCN(c2ccc3ccc(F)cc3n2)C1` (stereo not drawn): the cytotoxicity at 10 µM is -1.69%. The value for `O=C(Cc1ccon1)N1CCN(c2ccncc2Cl)CC1` was -2.47%. The result for `CC(Cc1cccc(F)c1)C(=O)NS(=O)(=O)c1ccc(F)cc1` (stereo not drawn) reads 5.58%; that for `CN1N=C(C(=O)N2CCCN(c3ncccc3C#N)CC2)CCC1=O`, -1.8%; that for `O=C(N1CCSCC1)C1(O)Cc2ccccc2C1`, 6.35%. On to `O=S(=O)(CCN1CCCC1Cn1cccn1)c1ccccc1` (stereo not drawn), for which the cytotoxicity at 10 µM is -11.9%.

With `CN(Cc1cnn(C)c1)S(=O)(=O)N1CCCCC1`, the cytotoxicity at 10 µM was -3.38%. The result for `CC(CO)CSc1ncnc2[nH]ncc12` (stereo not drawn) reads -12.3%; that for `N#CCCCOc1cccnc1NC(=O)CC1CCCCC1`, 21.9%. For `CNC(=O)N1CCCCC1c1nnc2n1CCCC2` (stereo not drawn), the cytotoxicity at 10 µM is -6.1%.

`O=C(O)c1cc2c(c(S(=O)(=O)N(CCCO)c3ccccc3)c1)CCC2`: the cytotoxicity at 10 µM was 6.58%. In the case of `CN(Cc1ccccc1NCc1cscn1)C(=O)c1cccs1`, the cytotoxicity at 10 µM came out at 0.503%. The result for `CN(C(=O)COCc1ccccc1)C1CCN(CC2CCOC2)CC1` (stereo not drawn) reads -3.7%; that for `CN1CCCC(N2CCN(c3nc4ccccn4c3C#N)CC2)C1` (stereo not drawn), 1.52%; that for `COc1ccc(OC)c(-n2nnnc2SCC2CCCCO2)c1` (stereo not drawn), 11.7%. As for `CS(=O)(=O)NC1CCCN(C(=O)Nc2ccccc2Cn2cccn2)C1` (stereo not drawn), the cytotoxicity at 10 µM was 3.81%. The value for `CCNc1nc(C)c(C(=O)N(C)Cc2nc(CC)no2)s1` was -6.02%; that for `CCn1cc(S(=O)(=O)N2CCCC2c2ccc(C)o2)cn1` (stereo not drawn) was 20.9%.

`Cc1ccc(C2CSCCN2C(=O)c2cccs2)o1` (stereo not drawn): the cytotoxicity at 10 µM amounted to 3.82%.

As to `Cc1cc(F)ccc1S(=O)(=O)N1CCN(C)c2ccncc21`, the cytotoxicity at 10 µM turned out to be 8.29%. The result for `N#Cc1ccc(-c2nnc(CSCCN3CCOCC3)o2)cc1` reads -5.08%; that for `CN(C)CCN(Cc1ccco1)C(=O)Cc1cn2ccsc2n1`, 5.92%.

As for `O=C(CN1CCSCC1c1ccccc1)N1CCOCC1` (stereo not drawn), the cytotoxicity at 10 µM is -5.88%.

Turning to `Cc1nn(C)c(C)c1CNC1CCOc2ccccc21` (stereo not drawn), the cytotoxicity at 10 µM stood at 7.75%. The value for `Cc1nn(C)c(N(C)C)c1CNCC(O)c1ccccc1` (stereo not drawn) was -0.989%. The result for `CCCn1ccc2ccc(NC(=O)N(C)CCOC)cc21` reads 1.31%. As for `COCCn1c2c(ccc1=O)CCN(C(=O)C1CC=CC1)CC2`, the cytotoxicity at 10 µM is 4.77%.

With `CN1CCN(Cc2cnc3n2CCN(C(=O)c2cnccn2)C3)CC1`, the cytotoxicity at 10 µM was -65.1%. In the case of `CN(C)[C@@H]1CCN(C(=O)c2ccccn2)[C@H]1Cc1cnn(C)c1`, the cytotoxicity at 10 µM is -70%. The result for `Cc1occc1C(=O)N1CCc2ncnc(C3CCOC3)c2CC1` (stereo not drawn) reads -85%; that for `OCCC1CN(c2nc(-c3cccnc3)nc3c2CCNCC3)CCO1` (stereo not drawn), -2.64%.

For the compound `Cc1ccc(NC2(C(=O)NC(C)c3ncn[nH]3)CCCC2)cc1` (stereo not drawn), the cytotoxicity at 10 µM is 0.317%.

For the compound `CSCc1noc(-c2nc3c([nH]2)CCCNC3=O)n1`, the cytotoxicity at 10 µM was -2.48%. In the case of `COCCn1cncc1CN1CCCC(C(=O)Cc2ccccc2)C1` (stereo not drawn), the cytotoxicity at 10 µM was -6.55%. With `CNC(=O)[C@@H]1C[C@@H](NC(=O)c2ccc(OC)o2)CN1Cc1sccc1C`, the cytotoxicity at 10 µM was 2.29%.

As for `O=C(NCCCn1ccnn1)C1CCCN(C2CCCC2)C1` (stereo not drawn), the cytotoxicity at 10 µM is -6.03%. Take `CN(C)C(C(=O)NCCS(=O)(=O)N(C)C)c1cccc(F)c1` (stereo not drawn): the cytotoxicity at 10 µM came to 2.73%. Take `CN(C)CCCn1ccc(-c2cccc(-c3ccccn3)c2)n1`: the cytotoxicity at 10 µM was -6.02%. The value for `COc1ccc(F)c(F)c1CN1CC(=O)N(c2ccccc2C)CC1C` (stereo not drawn) was -0.121%; that for `CCC(=O)c1ccc(OCC(=O)N(C)C(C)c2ccon2)cc1` (stereo not drawn) was 1.71%; that for `C=Cc1ccc(C(=O)NC2CCCc3nc(N(C)C)ncc32)cc1` (stereo not drawn) was 8.18%. As for `Cc1nc(N2CCN3CCCCC3C2)nc2cc(S(C)(=O)=O)ccc12` (stereo not drawn), the cytotoxicity at 10 µM is -6.25%.

Regarding `Cc1c(-c2nc3cc(S(=O)(=O)N4CCCC4)ccc3n2C)cnn1C`, the cytotoxicity at 10 µM amounted to 2.2%. The result for `CN(C)c1ncc2c(n1)CCCC2NC(=O)c1ccsc1` (stereo not drawn) reads 10%. The result for `CCn1cc(CN2CCCn3nc(CNC(=O)N(C)C)cc3C2)cn1` reads 6.99%; that for `Cc1nc(C)n(C2CCCN(C(=O)c3ccc4nccn4c3)C2)n1` (stereo not drawn), -12%; that for `CCOc1ccc(CN(CC)C(=O)c2ccc(C)[nH]c2=O)cc1OC`, -6.83%. The result for `COc1ccc(NC(=O)CCc2c(C)nc3cc(O)nn3c2C)cn1` reads -9.21%. Turning to `CCCc1nc(C(C)(C)NC(=O)C2CC(=O)N(CC3CC3)C2)no1` (stereo not drawn), the cytotoxicity at 10 µM was -3.61%.

`CCOC(=O)c1sc2ccsc2c1CNC(=O)C(C)(C)C#N`: the cytotoxicity at 10 µM was -4.42%. In the case of `Cc1ccc(NC2CCN(C(=O)c3c(C)noc3C)CC2)nn1`, the cytotoxicity at 10 µM is -4.35%. The value for `Cc1csc(C2CCCN(C(=O)c3cnc4n[nH]c(C)c4c3)C2)n1` (stereo not drawn) was -9.39%; that for `c1cc(CNCC2OCCc3cn(CC4CC4)nc32)cs1` (stereo not drawn) was 2.61%; that for `O=C(NC1COC2(CCN(Cc3cccs3)CC2)C1)c1ccccn1` (stereo not drawn) was -2.19%. As to `COCC1CN(c2ccc(C)nn2)Cc2cnn(C)c21` (stereo not drawn), the cytotoxicity at 10 µM stood at 11.7%. The value for `c1cncc(OC[C@]23COC[C@H]2CN(C2CCC2)C3)c1` was 4.64%; that for `COc1ccc(CN(Cc2ccco2)Cc2[nH]cnc2C)c(OC)c1` was -1.57%; that for `Cc1ccccc1CC(=O)N1C[C@@H]2COC[C@]2(CN(C)C)C1` was 3.79%. Take `COc1nn(C)c2c1CCCN(C(=O)c1ccc3c(c1)OCO3)C2`: the cytotoxicity at 10 µM is 13.1%.

`O=C(N1CCCC1)N1CCc2onc(COc3cccnc3)c2C1`: the cytotoxicity at 10 µM is -75.6%.

For `CCN1CC2(CC1=O)CN(Cc1cnn(C)c1)CCN(C(=O)N(C)C)C2` (stereo not drawn), the cytotoxicity at 10 µM is -1.9%.

Take `CCCS(=O)(=O)N1CCOCC2(CCN(c3ccccn3)C2)C1` (stereo not drawn): the cytotoxicity at 10 µM was determined as 2.42%. The result for `CCN1CC2(CC1=O)CN(Cc1ccsc1)CCN(C(=O)C(C)C)C2` (stereo not drawn) reads 5.08%; that for `Cc1c(C2CCCN(C(=O)c3ccncc3)C2)n2c(nc1=O)CCC2` (stereo not drawn), -21.8%; that for `O=C(c1ccccn1)N1C[C@H]2CC[C@@H](C1)N(C(=O)c1ccsc1)C2`, 3.88%. With `Cn1cnc(S(=O)(=O)N2C[C@H]3CC[C@@H](C2)N(Cc2ccccn2)C3)c1`, the cytotoxicity at 10 µM worked out at 7.27%. Regarding `CC(C)CNC(=O)[C@H]1C[C@H]2CN(C(=O)NCCc3ccccc3)C[C@@H]1O2`, the cytotoxicity at 10 µM is 1.22%.
